Assay results gathered from unrelated publications.

Cn1ccnc1N1CCN(CC2CCN(c3nccc4[nH]c(-c5cc(F)cc(F)c5)nc34)CC2)CC1  AUC(0-t) (mouse; blood; intravenous; 2 mg/kg): 7.88 µM·h
CNC(=O)c1cc(OC)cc2c(N3CCc4c(cc(Cn5ccnc5)cc4-c4cn(C)nc4C(F)(F)F)C3=O)ccnc12  AUC(0-t) (male CD-1 mouse; plasma; intravenous; 3 mg/kg): 3300 ng·h/mL
C[C@H](NC(=O)C(C)(C)Oc1ccc(C(F)(F)F)cn1)[C@@H](Cc1ccc(Cl)cc1)c1cccc(C#N)c1  AUC(0-t) (mouse; plasma; oral; 6 µmol/kg; single dose): 5.3 µM·h
CC[C@H](C)[C@@H]1NC(=O)[C@@](C)(NC(=O)[C@H](CCCNC(=N)N)NC(=O)[C@H](CC(C)C)NC(=O)[C@@H](NC(=O)[C@H](CCC(N)=O)NC(=O)[C@H](CC(C)C)NC(C)=O)[C@@H](C)O)CCCC=CCCC[C@@](C)(C(=O)N[C@@H](CC(C)C)C(=O)N[C@@H](Cc2ccc3ccccc3c2)C(N)=O)NC(=O)[C@H](CCCNC(=N)N)NC(=O)[C@H](CCC(N)=O)NC1=O  AUC(0-t) (male BALB/c mouse; plasma; intravenous; 10 mg/kg): 233000 ng·h/mL
CC(C)OC(=O)c1sc(Nc2ncccn2)nc1-c1cnccn1  AUC(0-t) (male CD-1 mouse; plasma; oral; 2.5 mg/kg): 54 ng·h/mL
Cc1ccc2cncc(N3CCc4c(cc(Cn5ccnc5)cc4-c4cn(C)nc4C(F)(F)F)C3=O)c2c1  AUC(0-t) (male CD-1 mouse; plasma; intravenous; 3 mg/kg): 3840 ng·h/mL
C=CC(=O)N1CC2CC(n3nc(-c4ccc(C(=O)Nc5ccccn5)cc4)c4c(N)ncnc43)CC2C1 (stereo not shown)  AUC(0-t) (SCID mouse; plasma; oral; 3 mg/kg): 588 ng·h/mL
CNC(=O)c1cc(Oc2ccc(NC(=O)Nc3ccc(Cl)c(C(F)(F)F)c3)c(F)c2)ccn1  AUC(0-t) (male mouse; plasma; oral; 10 mg/kg; single dose): 18000 ng·h/mL
COc1nc(-c2cc(C)c(N[C@@H](C)c3c(F)cc(F)cc3F)nn2)ccc1-n1cnc(C)c1  AUC(0-t) (male CD-1 mouse; plasma; oral; 5 mg/kg; single dose): 7960 ng·h/mL
CC(C)(C)c1cc(NC(=O)Nc2ccc(Oc3ccnc4[nH]c(=O)cnc34)cc2F)n(-c2ccccc2)n1  AUC(0-t) (BALB/c mouse; plasma; oral; 10 mg/kg): 416 µM·h
COc1ccc(C(O)COc2ccc(-c3csc(-c4ccc(OCC(O)c5ccc(OC)c(OC)c5)cc4)n3)cc2)cc1OC (stereo not shown)  AUC(0-t) (C57BL/6 mouse; plasma; oral; 30 mg/kg): 34000 ng·h/mL
COc1ccc2nccc(N3CCc4c(cc(Cn5ccnc5)cc4-c4cn(C)nc4C(F)(F)F)C3=O)c2c1  AUC(0-t) (male CD-1 mouse; plasma; intravenous; 3 mg/kg): 1840 ng·h/mL
Cc1ccc(NC(=O)c2ccc(CN3CCN(C)CC3)cc2)cc1Nc1nccc(-c2cncc(-c3oncc3C)c2)n1  AUC(0-t) (male C57BL/6 mouse; brain; oral; 100 mg/kg/day): 1170 ng·h/mL
CN1CCC(N2CCN(c3nccc4[nH]c(-c5ccc(F)c(F)c5)nc34)CC2)CC1  AUC(0-t) (BALB/c mouse; blood; oral; 20 mg/kg): 6.63 µM·h
CCc1cc(OC)c2nccc(N3CCc4c(cc(Cn5ccnc5)cc4-c4cn(C)nc4C(F)(F)F)C3=O)c2c1  AUC(0-t) (male CD-1 mouse; plasma; intravenous; 3 mg/kg): 3330 ng·h/mL
CCn1ncc2c(Nc3ccc(OC(F)(F)F)cc3)ncnc21  AUC(0-t) (male BALB/c mouse; plasma; oral; 20 mg/kg): 201 ng·h/mL
CN1CCN(C2CCN(c3nccc4[nH]c(-c5cc(F)cc(F)c5)nc34)CC2)CC1  AUC(0-t) (mouse; blood; intravenous; 2 mg/kg): 1.95 µM·h
CS(=O)(=O)CCNCc1ccc(-c2ccc3ncnc(Nc4ccc(OCc5cccc(F)c5)c(Cl)c4)c3c2)o1  AUC(0-t) (nude mouse; plasma; oral; 100 mg/kg; single dose): 97500 ng·h/mL
Cc1nc(-c2cnc(NC(C)C)n(C)c2=O)ccc1Oc1ccnc(-c2cnn(C)c2)c1  AUC(0-t) (female mouse; plasma; oral; 15 mg/kg; single dose): 113000 ng·h/mL
